The test system of series [1] is Mus musculus. Description: Tumor volume in 16 days after tumor implantation at a dose of 3.125 mg/kg/day of compound. In kind it is functional. In short, it runs like this: (§1)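 10⁶ M5076 reticulum cell sarcoma cells were injected im into the left leg of female BDF₁ mice, five per group, on day 0. Compound in 10–20% DMSO/arachis oil was dosed ip daily on days 1–17. Tumor volumes (mm³) were recorded on days 12, 16, 20 and 24 after implantation, with NM marking a tumor that could not be measured.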

Series [2] has as its system Mus musculus. In words: Mean of weight gain from day 0 to day 24 at a dose of 50 mg/kg/day of compound. Format: functional. In short, it runs like this: (§2)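 M5076 reticulum cell sarcoma: 10⁶ cells implanted im into the left leg of female BDF₁ mice (groups of five) on day 0. Drug in 10–20% DMSO in arachis oil was given ip daily on days 1–17. Weight change is the mean weight gain from day 0 to day 24.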

The test system of series [3] is Mus musculus. In words: Mean of weight gain from day 0 to day 24 at a dose of 12.5 mg/kg/day of compound. Format: functional. Also noted: unit not given here. The method in brief:
as §2

Series [4] deals with Mus musculus. Description: Tumor volume in 24 days after tumor implantation at a dose of 3.125 mg/kg/day. Format: functional. In short, it runs like this:
as §1

Series [5] concerns Mus musculus. Description: Tumor volume in 16 days after tumor implantation at a dose of 6.25 mg/kg/day of compound. Format: functional. The method in brief: as §1
Series [6] relates to Mus musculus. In words: Tumor volume in 20 days after tumor implantation at a dose of 12.5 mg/kg/day of compound. In kind it is functional. In short, it runs like this: as §1
The test system of series [7] is Mus musculus. In words: Tumor volume in 12 days after tumor implantation at a dose of 3.125 mg/kg/day of compound. In kind it is functional. The method in brief: as §1
Series [8] has as its system Mus musculus. Description: Mean of weight gain from day 0 to day 24 at a dose of 25 mg/kg/day of compound. In kind it is functional. On the set-up: unit not given here. In short, it runs like this:
as §2

The test system of series [9] is Mus musculus. Description: Ratio of tumor volume of test(T) animals compared to control(C) animals x 100 T/C(%)] at a dose of 25 mg/kg/day. In kind it is functional. The method in brief:
(§3)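 M5076 reticulum cell sarcoma: 10⁶ cells implanted im into the left leg of female BDF₁ mice (groups of five) on day 0. Treatment was ip, daily on days 1–17, in 10–20% DMSO in arachis oil. T/C% is treated tumor volume over control tumor volume × 100.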

For series [10], the system named is Mus musculus. Description: Tumor volume in 20 days after tumor implantation at a dose of 6.25 mg/kg/day of compound. In kind it is functional. In short, it runs like this: as §1
In series [11] the test system is Mus musculus. In words: Ratio of tumor volume of test(T) animals compared to control(C) animals x 100 T/C(%)] at a dose of 3.125 mg/kg/day. Format: functional. The method in brief:
as §3

Series [12] concerns Mus musculus. In words: Mean of weight gain from day 0 to day 24 at a dose of 6.25 mg/kg/day. Format: functional. On the set-up: unit not given here. In short, it runs like this: as §2
The subject of series [13] is Mus musculus. Description: Tumor volume in 20 days after tumor implantation at a dose of 3.125 mg/kg/day. In kind it is functional. In short, it runs like this:
as §1

For series [14], the system named is Mus musculus. In words: Ratio of tumor volume of test (T) animals compared to control (C) animals x 100 T/C(%)] at a dose of 50 mg/kg/day of compound. Format: functional. In short, it runs like this:
as §3

Series [15] concerns Mus musculus. In words: Ratio of tumor volume of test(T) animals compared to control(C) animals x 100 T/C(%)] at a dose of 12.50 mg/kg/day. Format: functional. The method in brief: as §3
The test system of series [16] is Mus musculus. In words: Ratio of tumor volume of test(T) animals compared to control(C) animals x 100 T/C(%)] at a dose of 6.25 mg/kg/day. Format: functional. The method in brief:
as §3

The test system of series [17] is Mus musculus. Description: Tumor volume in 24 days after tumor implantation at a dose of 12.5 mg/kg/day. In kind it is functional. The method in brief: as §1
In series [18] the test system is Mus musculus. Description: Tumor volume in 24 days after tumor implantation at a dose of 6.25 mg/kg/day. In kind it is functional. The method in brief: as §1
The subject of series [19] is Mus musculus. Description: (§4) Mean of weight gain from day 0 to day 24 at a dose of 3.125 mg/kg/day of compound. Format: functional. On the set-up: unit not given here. The method in brief: as §2
Series [20] has as its system Mus musculus. In words: Tumor volume in 20 days after tumor implantation at a dose of 3.125 mg/kg/day of compound; NM=tumor not measureable. In kind it is functional, organism-based. The method in brief:
as §1

Series [21] concerns Mus musculus. Description: Tumor volume in 12 days after tumor implantation at a dose of 3.125 mg/kg/day of compound; NM=tumor not measureable. Format: functional, organism-based. The method in brief:
as §1

The subject of series [22] is Mus musculus. Description: Ratio of tumor volume of test(T) animals compared to control(C) animals x 100 T/C(%)] at a dose of 3.125 mg/kg/day of compound; maximal activity for this system. Format: organism-based. The note with it: in vivo. The method in brief:
as §3

The subject of series [23] is Mus musculus. Description: Tumor volume in 24 days after tumor implantation at a dose of 3.125 mg/kg/day of compound; NM=tumor not measureable. In kind it is functional, organism-based. The method in brief: as §1
For series [24], the system named is Mus musculus. Description: Tumor volume in 16 days after tumor implantation at a dose of 3.125 mg/kg/day of compound; NM=tumor not measureable. Format: functional, organism-based. The method in brief: as §1
For series [25], the system named is Mus musculus. Description: Number of survivors treated on day 24 at a dose of 25 mg/kg/day of compound expressed as ratio of (test/control); none of them survived(0/5). In kind it is functional.
The subject of series [26] is Mus musculus. In words: Number of survivors versus treated on day 24 at a dose of 12.5 mg/kg/day of compound; none of them survived(0/5). Format: functional.
The subject of series [27] is Mus musculus. In words: Mean of weight gain from day 0 to day 24 at a dose of 3.125 mg/kg/day of compound (maximum activity noticed). In kind it is functional. In short, it runs like this: as §2
For series [28], the system named is Mus musculus. In words: Number of survivors versus treated on day 24 at a dose of 6.25 mg/kg/day of compound; none of them survived(0/5). Format: functional.
The test system of series [29] is Mus musculus. Description: Tumor volume in 12 days after tumor implantation at a dose of 12.5 mg/kg/day of compound. Format: functional. The method in brief:
as §1

Series [30] relates to Mus musculus. Description: Tumor volume in 12 days after tumor implantation at a dose of 6.25 mg/kg/day of compound. Format: functional. The method in brief: as §1
The subject of series [31] is Mus musculus. In words: Tumor volume in 24 days after tumor implantation at a dose of 50 mg/kg/day of compound. In kind it is functional. In short, it runs like this:
as §1

Series [32] relates to Mus musculus. Description: Tumor volume in 16 days after tumor implantation at a dose of 12.5 mg/kg/day of compound. Format: functional. In short, it runs like this: as §1
Series [33] relates to Mus musculus. Description: Mean of weight gain from day 0 to day 24 in the mice at a dose of 50 mg/kg/day of compound. Format: functional. In short, it runs like this:
as §2

For series [34], the system named is Mus musculus. Description: Tumor volume in 24 days after tumor implantation at a dose of 25 mg/kg/day of compound. In kind it is functional. The method in brief:
as §1

The test system of series [35] is Mus musculus. Description: Tumor volume in 20 days after tumor implantation at a dose of 25 mg/kg/day of compound. Format: functional. In short, it runs like this:
as §1

Series [36] has as its system Mus musculus. Description: Tumor volume in 16 days after tumor implantation at a dose of 25 mg/kg/day of compound. In kind it is functional. The method in brief:
as §1

Series [37] has as its system Mus musculus. In words: Tumor volume in 20 days after tumor implantation at a dose of 3.125 mg/kg/day of compound. In kind it is functional. In short, it runs like this: as §1
Series [38] concerns Mus musculus. Described as §4. Format: functional. In short, it runs like this:
as §2

Series [39] relates to Mus musculus. In words: Ratio of tumor volume of test(T) animals compared to control(C) animals x 100T/C(%)] at a dose of 3.125 mg/kg/day of compound. In kind it is organism-based. To be noted: in vivo. The method in brief: as §3
The test system of series [40] is Mus musculus. Description: Tumor volume in 24 days after tumor implantation at a dose of 3.125 mg/kg/day of compound. Format: functional. The method in brief: as §1

Some results are limits rather than exact numbers.

For `CCc1nc(N)nc(N)c1-c1ccc(NCc2ccc(Cl)c(Cl)c2)c([N+](=O)[O-])c1`, the Tumor volume in series [1] is 498 mm**3; in series [4], 1173 mm**3; in [5], 256 mm**3; in [6], 216 mm**3; in series [7], 216 mm**3; in series [10], 385 mm**3. Besides, the results for the Tumor volume in [13], in series [17] and in series [18] were 858 mm**3, 395 mm**3 and 851 mm**3, respectively. Further, the Weight change in [2] is recorded as 2.9; in [3], 3; in series [8], 2.7; in series [12] it was 3.5; in series [19], 3.6. The Antitumor activity is on record as <8% in [9]; 48% in series [11]; <8% in [14]; 16% in series [15]; 36% in series [16].
Regarding `Cc1nc(N)nc(N)c1-c1ccc(Cl)c(Cl)c1` [METOPRINE], the Tumor volume entry in series [20], in [21], in [23] and in series [24] was “Not measurable” throughout. Also, the T/C in series [22] was < 8%. The Survivors in series [25], in [26] and in series [28] was 0 each time. In series [27], this molecule returned a Weight change of 4.9.
`CCCCNc1ccc(-c2c(N)nc(N)nc2CC)cc1[N+](=O)[O-]`: the Tumor volume in series [29] is 180 mm**3; in series [1], 622 mm**3; in series [4], 2143 mm**3; in series [5] it was 438 mm**3; in series [6], 496 mm**3; in series [30], 212 mm**3. Also, the Tumor volume in series [7] was 271 mm**3; in series [10], 913 mm**3; in series [31], 368 mm**3; in series [32] it was 283 mm**3; in series [34], 638 mm**3; in [13] it was 1176 mm**3. Besides, the Tumor volume was found to be 1061 mm**3 in series [17] and 1920 mm**3 in series [18]. Besides, the Weight change in series [3] came out at 3.6; in [8], 3.7; in [33] it was 2.7; in [12] it was 5.4; in series [19] it was 8.2. Moreover, the Antitumor activity in series [9] was found to be 22%; in [11], 78%; in series [14], 15%; in series [15], 41%; in series [16], 70%.
As for `CCc1nc(N)nc(N)c1-c1ccc(NCc2ccc(C)cc2)c([N+](=O)[O-])c1`, the Tumor volume turned out to be 426 mm**3 in series [35]; 596 mm**3 in series [1]; 1881 mm**3 in [4]; 270 mm**3 in series [5]; 385 mm**3 in series [6]; 180 mm**3 in series [36]. Besides, the Tumor volume was 704 mm**3 in series [10]; 198 mm**3 in series [32]; 514 mm**3 in [34]; 1581 mm**3 in series [13]; 641 mm**3 in series [17]; 1099 mm**3 in [18]. Moreover, the Weight change was determined as 2.4 in series [3], 2.4 in [8], 2.1 in [12] and 3 in series [19]. Further, the Antitumor activity is recorded as 20% in [9], 76% in series [11], 24% in series [15] and 44% in series [16].
In the case of `CN(Cc1cnc2nc(N)nc(N)c2n1)c1ccc(C(=O)N[C@@H](CCC(=O)O)C(=O)O)cc1` [METHOTREXATE], the Tumor volume turned out to be 1914 mm**3 in series [37]; 987 mm**3 in series [1]; 389 mm**3 in [5]; 347 mm**3 in series [30]; 411 mm**3 in series [7]; 2270 mm**3 in series [40]. Moreover, the Weight change in series [38] came out at 3.9. Moreover, the T/C in series [39] turned out to be 92%.

Usually T/C stands for the result in the treated group divided by that in the control group, in per cent.

The values above are taken from ChEMBL document CHEMBL1124368 (J Med Chem, 1989).
